# Bioassay records deposited in PubChem BioAssay by The Scripps Research Institute Molecular Screening Center.
# LYPLA1 counter: LYPLA1 (human) inhibition in PME1 counter-screen. recombinant LYPLA1, FP-Rh probe fluorescence polarization. AID 2174. O75608. 320,000 compounds, 0.16% hits. inhibition, % at 5.9 µM;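 active means inhibition above the mean of all tested compounds plus 3 SD, set per campaign, cut at about 14% in these data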;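 further: inhibitors block serine hydrolase probe labeling of LYPLA1 so polarization falls; 0% = enzyme with DMSO and 100% = wells lacking LYPLA1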
# Target sequence (O75608 whole entry, looked up): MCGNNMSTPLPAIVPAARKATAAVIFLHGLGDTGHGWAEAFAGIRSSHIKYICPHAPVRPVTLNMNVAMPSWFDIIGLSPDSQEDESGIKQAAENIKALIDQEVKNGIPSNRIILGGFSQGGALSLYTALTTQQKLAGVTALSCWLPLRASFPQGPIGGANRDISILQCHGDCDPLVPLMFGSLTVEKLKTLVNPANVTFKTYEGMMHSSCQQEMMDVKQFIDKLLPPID
# LYPLA2 inh: blocks human lysophospholipase 2, a PME1 counter-screen. recombinant LYPLA2, FP-Rh probe fluorescence polarization. 320,000 compounds, 0.38% hits. inhibition, % at 5.9 µM;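 active means inhibition above the screen-wide mean plus 3 SD, limit set per campaign, cut at about 26% in these data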;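 further: 0% = LYPLA2 with DMSO and 100% = wells lacking LYPLA2 enzyme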
# Target sequence (O95372 whole entry, looked up): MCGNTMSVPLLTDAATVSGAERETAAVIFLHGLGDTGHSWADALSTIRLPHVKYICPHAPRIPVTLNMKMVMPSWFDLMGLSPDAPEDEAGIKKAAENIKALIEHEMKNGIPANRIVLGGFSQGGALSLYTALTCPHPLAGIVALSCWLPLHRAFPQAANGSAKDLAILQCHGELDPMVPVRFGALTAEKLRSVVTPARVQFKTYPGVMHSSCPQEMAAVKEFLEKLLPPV
# RBBP9 inh: inhibitors of human serine hydrolase RBBP9; O75884; recombinant RBBP9, FP-Rh probe fluorescence polarization; inhibition, % at 7.94 µM; 220,000 compounds, 0.2% hits; AID 1515;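 active means inhibition above the campaign mean of all tested compounds plus 3 SD, cut at about 14% in these data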;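 further: plate controls were DMSO wells with RBBP9 for no effect and wells lacking RBBP9 protein for full effect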
# Target sequence (O75884 whole entry, looked up): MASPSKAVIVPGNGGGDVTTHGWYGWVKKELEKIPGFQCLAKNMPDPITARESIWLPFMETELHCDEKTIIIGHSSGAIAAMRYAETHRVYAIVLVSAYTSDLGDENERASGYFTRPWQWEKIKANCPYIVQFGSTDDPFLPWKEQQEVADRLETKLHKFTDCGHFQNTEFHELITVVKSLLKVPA
#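 Test system – recombinant human RBBP9 · Input – RBBP9 2.5 µM in dispensing solution, pre-mixing · Medium – Tris buffer pH 8.0, NaCl, Pluronic · Schedule – preincubation 30 min plus labeling 45 min at 25 °C · Measured by – fluorescence polarization · Measure – % inhibition · Controls – DMSO and no-protein wells · Replicates – one well per compound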
# PME-1 primary: PME-1 (human) inhibition; Q9Y570; recombinant PME-1, FP-Rh probe fluorescence polarization; inhibition, % at 5.9 µM; 320,000 compounds, 0.53% hits; AID 2130;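 active means inhibition above the campaign mean of all compounds plus 3 SD, cut at about 26% in these data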;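 further: competitive labeling of PME-1 active site by serine hydrolase directed probe; 0% = PME-1 with DMSO and 100% = wells lacking PME-1 enzyme; inhibitors block probe labeling so polarization falls and inhibition rises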
# Fam108B counter: blocks mouse Fam108B hydrolase in RBBP9 counter-screen. recombinant Fam108B, FP-Rh probe fluorescence polarization. 300,000 compounds, 0.33% hits. inhibition, % at 9.51 µM;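 active means inhibition above the screen mean inhibition plus 3 SD, computed separately per campaign, cut at about 18% in these data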;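 further: inhibitors lower polarization as less probe binds the enzyme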
# LYPLA2 conf: counter-screen for PME1 inhibitors: confirmation of human LYPLA2 inhibitors. shares compounds with LYPLA2 inh. recombinant LYPLA2, FP-Rh probe fluorescence polarization. inhibition, % at 5.9 µM. 1,100 compounds, 72% hits;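 active means mean inhibition across replicates above the hit cutoff set in the primary screen, cut at about 26% in these data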;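 further: blocked labeling of the enzyme by serine hydrolase FP-Rh probe lowers polarization; 0% = enzyme with DMSO and 100% = wells lacking LYPLA2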
# LYPLA2 ABPP: blocks human acyl-protein thioesterase 2 in gel ABPP. AID 652029. 150 compounds, 30% hits. shares compounds with LYPLA2 inh. rhLYPLA2 in mouse brain proteome, gel ABPP FP-Rh. inhibition, % at 20 µM;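 active means inhibition of LYPLA2 enzyme probe labeling above about 50%, limit read from the data; inactive means inhibition below that limit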;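 further: loss of FP-Rh probe labeling of the LYPLA2 gel band measured as band density; 0% = DMSO only control band and 100% = blank gel background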
# An asterisk follows results filed as active; x = no result shown. An excerpt weighted towards active compounds, which were near 0.99% of everything screened.
SMILES,LYPLA1 counter,LYPLA2 inh,RBBP9 inh,PME-1 primary,Fam108B counter,LYPLA2 conf,others
Cc1cccc(Sc2ccc([N+](=O)[O-])cn2)c1,0,29*,-7,3,-1,28*,
CCOC(=O)c1c(C)n(-c2ccc(C)cc2)c2c(C(C(C)=O)C(=O)O)c(Br)c(O)c(O)c12 (stereo not drawn),-1,-3,8,-1,15,x,
CCCOc1ccc(C(=O)CCC(=O)NNC(=O)c2ccncc2)cc1,-1,6,x,3,2,x,
O=C(CSc1nc2nn(-c3ccccc3)c(=O)c-2c2n1CCCCC2)NCCCc1ccccc1,-2,4,-8,-2,-1,x,
COc1cc(C(=O)N2CCN(C(=O)c3cc(-c4ccc(Br)cc4)n[nH]3)CC2)cc(OC)c1OC,-3,28*,x,7,-4,32*,
Cc1ccc2nc(CCl)[n+]([O-])c(-c3ccccc3)c2c1,2,25,x,-4,0,x,
COc1ccc(CCn2c(C)cc(C(=O)COC(=O)c3cnc(C)cn3)c2C)cc1,1,15,x,8,1,x,
O=C(/C=C/c1ccco1)N1CCN(C/C=C/c2ccccc2)CC1,2,27*,-4,3,-1,24,
CC(/C=N/NC(=O)Cn1nnc(N)n1)=C\c1ccc(C(C)C)cc1,-5,62*,-7,-3,1,70*,
O=C(COc1ccc(NC(=O)c2ccccc2)cc1)c1ccccc1,-1,-2,x,-1,-1,x,
COC(=O)c1cc(C)cc(=O)o1,-1,4,-6,2,0,x,
O=C(CN(CCc1ccccc1)C(=O)c1csnn1)NCc1ccc(F)cc1,5,13,x,-3,-1,x,
CN1CCN(C(=O)C2CCN(S(=O)(=O)c3ccc4c(c3)oc(=O)n4C)CC2)CC1,2,12,-4,-7,7,x,
Cc1nn(-c2ccc(F)cc2)c2sc(C(=O)OC3CCOC3=O)cc12 (stereo not drawn),2,35*,-5,-5,1,28*,
O=[N+]([O-])c1ccc(CCNc2cccc3ccccc23)c([N+](=O)[O-])c1,2,8,5,4,0,x,
COc1ccc(N/C=C(\C#N)c2ccc(OCCCF)cc2)cc1,6,73*,-7,6,3,61*,LYPLA2 ABPP=37
Cc1nnsc1C(=O)N1CCCC(N2CCN(c3cccc(C(F)(F)F)c3)CC2)C1 (stereo not drawn),4,55*,x,-2,-4,56*,LYPLA2 ABPP=28
Cn1c2ccccc2c2cc(/C=N/NC(=O)c3ccccc3F)ccc21,-9,-12,x,5,-1,x,
O=C(Nc1ccc(N2CCN(C(=O)c3cccs3)CC2)cc1)c1ccccc1Cl,2,41*,x,2,0,41*,
O=C(OCCN=C1NS(=O)(=O)c2ccccc21)c1ccccc1F,-1,0,x,1,-3,x,
Cc1cccc(NC(=O)CNc2cc(C)ccc2C)c1,0,0,-8,2,3,x,
CC(C)(C)n1ncc2c(=O)n(CC(=O)N3CCCCCC3)cnc21,2,29*,-3,0,1,2,
O=C(Nc1ccc(F)cc1)C1=CC(=O)N2CCN=C2S1,-1,-5,4,-1,1,x,
CCOC(=O)c1sc(/N=C/N(C)C)c(C(=O)OCC)c1C,2,5,-8,-1,4,x,
Cc1c(Cc2ccccc2)c(=O)oc2cc(OCc3ccc(C(=O)O)cc3)ccc12,13,28*,1,-4,-3,52*,LYPLA2 ABPP=24
SMILES,LYPLA1 counter,LYPLA2 inh,RBBP9 inh,PME-1 primary,Fam108B counter,LYPLA2 conf,others
COc1ccc(N2CCN(C(=O)c3ccc(N(C)S(=O)(=O)c4ccc(C)cc4)cc3)CC2)cc1,6,50*,2,-4,-4,55*,LYPLA2 ABPP=3
CNC(=O)COC(=O)c1ccc(Cl)c(S(=O)(=O)N2CCCC2)c1,3,28*,3,1,3,6,
COC(=O)c1ccc(NC(=O)c2ccc3c(c2)C(=O)N(Cc2cccnc2)C3=O)cc1,5,50*,x,-3,-2,51*,
Cc1cc(C(=O)N2CCCC(N3CCN(c4cccc(C(F)(F)F)c4)CC3)C2)no1 (stereo not drawn),0,15,x,-2,4,x,
O=C(OCc1ccc([N+](=O)[O-])cc1)c1cc(S(=O)(=O)N2CCCCC2)ccc1N1CCOCC1,2,27*,x,-1,0,33*,
CCCNC(=O)c1nc(C)n(-c2ccc([N+](=O)[O-])cc2)n1,-2,-5,-1,-3,1,x,
O=C(OCC(=O)N1CCN(C(=O)COC(=O)c2ccc(O)cc2O)CC1)c1ccc(O)cc1O,4,28*,x,-1,0,27*,
Cc1cccc(-n2c(CNC(=O)c3ccc(S(=O)(=O)N4CCCCC4)cc3)n[nH]c2=S)c1,0,79*,x,5,1,5,
CC(Cc1ccsc1)NC(=O)CCc1nnc(COc2ccccc2)o1 (stereo not drawn),2,0,-2,-8,-1,x,
Nc1c(C(=O)Nc2ccccc2)sc2nc3c(c(-c4ccco4)c12)CCCC3,-6,-9,-3,4,-6,x,
CCCc1cc2c(=O)c(-c3nc4ccccc4s3)c(COCC(=O)O)oc2cc1O,x,x,-7,x,x,x,
O=C(CNC(=O)c1ccc(S(=O)(=O)N2CCCC2)cc1)N/N=C/c1c(Cl)cccc1Cl,-2,26*,1,0,-5,22,
COc1ccc(N2CCN(C(=O)c3ccc(-n4nc(C)cc4C)cc3)CC2)cc1,-2,41*,3,-2,-3,39*,
S=C1NCCOCCNC(=S)NCCOCCOCCOCCN1,1,4,-3,-1,6,x,
COc1ccc(C(=O)O/N=C2\CCCc3nonc32)cc1,1,42*,-5,8,2,61*,
NC(=O)c1nsc(C(=O)N(c2ccccc2)C(C(=O)NCc2ccc(F)cc2)c2ccc(O)cc2)c1N (stereo not drawn),-5,-9,x,-5,-14,x,
O=C(CCN=C1NS(=O)(=O)c2ccccc21)N1CCc2ccccc2C1,2,-6,-10,-1,-2,x,
CCOC(=O)N1CCN(C(=O)c2ccc(N(C)S(=O)(=O)c3ccc(C)cc3)cc2)CC1,0,1,x,4,7,x,
Cc1ccc(OCC(=O)NCc2ccccc2)c([N+](=O)[O-])n1,3,54*,-6,-1,1,-5,
Cc1ccc(-n2nnnc2CN2CCCCC2)cc1,4,33*,2,3,0,1,
NC(=O)COc1ccc(/C=N\NC(=O)c2ccc(-c3ccccc3)cc2)cc1,0,5,x,7,-5,x,
O=C(CCC(=O)N1CCN(c2ccc(Cl)c(Cl)c2)CC1)c1ccccc1,13,37*,x,7,-3,31*,
COc1ccccc1C(=O)COC(=O)c1ccc(-n2cnnn2)cc1,8,32*,x,2,1,24,
